Broadly, the IC50 is the concentration needed to halve the response being measured. Read a high IC50 as weaker potency in that assay. A word on the GI50: it is the concentration giving 50% growth inhibition.

Activity calls are given as the source filed them. No cut-off for these calls is given here.

Our source for the Activity, IC50 and GI50 values is ChEMBL document CHEMBL3112420, “Discovery of 8-cyclopentyl-2-[4-(4-methyl-piperazin-1-yl)-phenylamino]-7-oxo-7,8-dihydro-pyrido[2,3-d]pyrimidine-6-carbonitrile (7x) as a potent inhibitor of cyclin-dependent kinase 4 (CDK4) and AMPK-related kinase 5 (ARK5)” (J Med Chem, 2014).

Assay [1] has as its system MDA-MB-231. As to the kind of experiment: Induction of apoptosis in human MDA-MB-231 cells assessed as PARP cleavage after 24 hrs by Western blotting analysis. In kind it is functional, cell-based. A general note: In western blotting, separated proteins are transferred to a membrane and probed.
For assay [2], the system named is MDA-MB-231. As to the kind of experiment: Cell cycle arrest in human MDA-MB-231 cells assessed as accumulation at G1 phase at 0.5 to 1 uM after 24 hrs by propidium iodide staining-based flow cytometric analysis. In kind it is functional. In outline: (§1)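 Cells plated at 1.0 × 10^6 per dish, then treated 24 h later with increasing concentrations for 24 h. Floating and adherent cells were pooled, PBS-washed and fixed in ice-cold 70% ethanol for at least 24 h. They were then stained with propidium iodide plus RNase A for 30 min at 37 °C. Percentage of cells in each phase was read by flow cytometry.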
(In general: A flow cytometer gives signals particle by particle.)

Assay [3] deals with MCF7. As to the kind of experiment: Cell cycle arrest in human MCF7 cells assessed as accumulation at G1 phase at 0.5 to 1 uM after 24 hrs by propidium iodide staining-based flow cytometric analysis. In kind it is functional. In outline:
as §1

Assay [4] addresses Macrophage colony-stimulating factor 1 receptor (Homo sapiens, UniProt P07333). As to the kind of experiment: Inhibition of FMS (unknown origin).
The target in assay [5] is CDK6/cyclin D1 (Homo sapiens, UniProt Q00534). As to the kind of experiment: Inhibition of CDK6/cyclinD1 (unknown origin). In kind it is protein-complex assay.
The test system of assay [6] is 2008. As to the kind of experiment: Cytotoxicity against human 2008 cells after 96 hrs by Cell-Titer Blue assay. In kind it is functional. Conditions: Homo sapiens, 2008, 96 h.
Assay [7] is described as follows: Cytotoxicity against human SNU398 cells after 96 hrs by Cell-Titer Blue assay. In kind it is functional. Particulars: SNU-398, 96 h.
For assay [8], the system named is A549. As to the kind of experiment: Cytotoxicity against human A549 cells after 96 hrs by Cell-Titer Blue assay. In kind it is functional. Conditions: A549, 96 h.
Assay [9] is described as follows: Cytotoxicity against human U266 cells after 96 hrs by Cell-Titer Blue assay. Type of assay: functional. Conditions: U-266, 96 h.
The nature of assay [10]: Cytotoxicity against human U87 cells after 96 hrs by Cell-Titer Blue assay. In kind it is functional, U-87MG ATCC. Particulars: U-87 MG.
Assay [11] can be described thus: Cytotoxicity against human SNU5 cells after 96 hrs by Cell-Titer Blue assay. In kind it is functional. Particulars: SNU-5, 96 h.
Assay [12] relates to DU-145. As to the kind of experiment: Cytotoxicity against human DU145 cells after 96 hrs by Cell-Titer Blue assay. Conditions: DU-145, 96 h. Type of assay: functional, cell-based.
For assay [13], the system named is K562. As to the kind of experiment: Cytotoxicity against human K562 cells after 96 hrs by Cell-Titer Blue assay. Conditions: K562, 96 h. In kind it is functional, cell-based.

Chain of CDK6/cyclin D1 (P24385 whole entry): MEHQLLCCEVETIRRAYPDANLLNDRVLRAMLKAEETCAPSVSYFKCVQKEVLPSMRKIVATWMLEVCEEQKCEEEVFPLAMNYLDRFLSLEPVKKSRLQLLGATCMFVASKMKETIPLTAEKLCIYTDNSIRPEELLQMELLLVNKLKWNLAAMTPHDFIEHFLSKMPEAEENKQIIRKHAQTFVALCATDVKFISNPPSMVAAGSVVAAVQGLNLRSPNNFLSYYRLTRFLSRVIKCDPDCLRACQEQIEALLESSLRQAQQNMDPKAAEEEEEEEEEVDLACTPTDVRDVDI
Chain of CDK6/cyclin D1 (Q00534 whole entry): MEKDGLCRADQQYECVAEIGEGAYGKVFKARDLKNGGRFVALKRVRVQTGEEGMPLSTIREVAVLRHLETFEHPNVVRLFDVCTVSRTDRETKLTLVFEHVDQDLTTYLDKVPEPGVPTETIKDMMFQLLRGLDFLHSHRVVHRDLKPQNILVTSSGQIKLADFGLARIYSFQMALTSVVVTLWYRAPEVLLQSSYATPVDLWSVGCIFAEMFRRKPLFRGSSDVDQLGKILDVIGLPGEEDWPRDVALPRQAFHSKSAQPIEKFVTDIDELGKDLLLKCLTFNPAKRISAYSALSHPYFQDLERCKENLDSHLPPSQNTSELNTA
Chain of Macrophage colony-stimulating factor 1 receptor (P07333 whole entry): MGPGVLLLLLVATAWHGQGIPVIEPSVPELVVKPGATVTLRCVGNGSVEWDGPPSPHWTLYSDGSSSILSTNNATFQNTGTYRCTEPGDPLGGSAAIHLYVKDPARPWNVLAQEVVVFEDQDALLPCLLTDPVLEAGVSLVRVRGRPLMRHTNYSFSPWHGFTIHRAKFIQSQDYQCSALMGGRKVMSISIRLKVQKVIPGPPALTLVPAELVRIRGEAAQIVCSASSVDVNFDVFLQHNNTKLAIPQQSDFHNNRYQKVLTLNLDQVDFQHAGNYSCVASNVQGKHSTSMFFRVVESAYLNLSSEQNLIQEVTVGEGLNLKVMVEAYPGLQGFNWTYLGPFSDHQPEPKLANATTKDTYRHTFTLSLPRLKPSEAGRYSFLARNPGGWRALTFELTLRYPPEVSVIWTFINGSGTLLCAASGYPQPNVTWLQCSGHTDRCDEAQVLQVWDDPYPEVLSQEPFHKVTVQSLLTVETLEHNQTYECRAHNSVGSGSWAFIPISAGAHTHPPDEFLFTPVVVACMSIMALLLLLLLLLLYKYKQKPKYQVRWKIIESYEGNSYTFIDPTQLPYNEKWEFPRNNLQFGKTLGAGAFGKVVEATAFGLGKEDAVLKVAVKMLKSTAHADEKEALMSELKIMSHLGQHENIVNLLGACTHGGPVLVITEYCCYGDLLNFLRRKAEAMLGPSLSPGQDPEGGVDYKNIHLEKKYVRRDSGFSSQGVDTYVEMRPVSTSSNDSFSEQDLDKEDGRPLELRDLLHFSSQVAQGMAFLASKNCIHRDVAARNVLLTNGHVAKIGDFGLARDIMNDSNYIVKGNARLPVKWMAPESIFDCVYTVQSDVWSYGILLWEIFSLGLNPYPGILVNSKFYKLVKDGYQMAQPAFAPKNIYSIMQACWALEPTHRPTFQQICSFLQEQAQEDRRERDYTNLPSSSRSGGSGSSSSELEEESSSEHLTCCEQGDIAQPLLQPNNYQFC

Regarding `CN1CCN(c2ccc(Nc3ncc4cc(C#N)c(=O)n(C5CCCC5)c4n3)cc2)CC1` [NARAZACICLIB], the Activity result in assay [1] was “Dose-dependent effect”. Further, the outcome in assay [2] and in assay [3] was Active. Also, the IC50 in [4] came out at 10 nM; in assay [5], 9.82 nM; in [13], 50 nM. In addition, the GI50 was 1500 nM in assay [6]; 200 nM in [7]; 200 nM in assay [8]; 200 nM in [9]; 100 nM in assay [10]; 100 nM in [11]. The values for the concentration for 50% growth inhibition (GI50) in assay [12] and in [13] were 50 nM and 100 nM, respectively.
